This passage reports IC50 and Kd results from ChEMBL document CHEMBL1130167, “NMR-based discovery of lead inhibitors that block DNA binding of the human papillomavirus E2 protein” (J Med Chem, 1997).

SMILES strings stand for the structures.

The first assay relates to Nucleic Acid. Briefly: Compound was tested for inhibition activity against HPV-E2 DNA-binding domain (DBD) (human papillomavirus E2) binding to DNA. It is filed as nucleic-acid assay. In outline:
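Filter-binding assay: binding reactions at room temperature for 10 min in binding buffer (20 mM Tris-HCl pH 7.5, 100 mM NaCl, 5 mM DTT, 1 mM EDTA, BSA) with 4 nM DNA and 400 nM E2 DBD. Compounds were added from DMSO stocks at various concentrations. Mixtures were filtered through nitrocellulose, washed with buffer lacking BSA and counted by scintillation. IC50 was read from concentration versus percent inhibition plots.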
Take `O=C(O)/C=C/C=C/c1ccc(Oc2ccccc2)cc1`: the half-maximal inhibitory concentration (IC50) – broadly, the concentration that gives 50% inhibition – was found to be 0.075 mM.
In turn, `O=C(O)CCCc1ccc(Oc2ccccc2)cc1` returned an IC50 of over 1 mM.
Still for that read-out and setting: next, `O=C(O)/C=C/C=C/c1cccc(Oc2cc(Cl)cc(Cl)c2)c1`: 0.01 mM; `O=C(O)c1ccc(-c2ccccc2)cc1`: over 1 mM; `O=C(O)c1ccc(-c2cc(Cl)cc(Cl)c2)cc1`: 0.15 mM.

In the next assay the target is Regulatory protein E2 (Human papillomavirus type 31). The assay is described as follows: Dissociation constant after binding to human papillomavirus E2 DNA-binding domain (DBD) by observing the changes in [15N]-HSQC spectra.
Take `O=C(O)c1ccc(-c2cccc(F)c2)cc1`: the dissociation constant (Kd) – broadly, a measure of binding affinity in units of concentration – turned out to be 1.6 mM.
In the case of `O=C(O)c1ccc(-c2cccc(C(F)(F)F)c2)cc1`, the Kd worked out at 0.32 mM.
In turn, `O=C(O)/C=C/C=C/c1ccc(Oc2ccccc2)cc1` yielded a Kd of 0.35 mM.
Still for that read-out and setting: then `O=C(O)CCCc1ccc(Oc2ccccc2)cc1`, with 1.9 mM.
The same measure, in the same setting: next, `Cc1ccccc1-c1ccc(C(=O)O)cc1`: 2.7 mM.
Still for that read-out and setting: then `Cc1cccc(-c2ccc(C(=O)O)cc2)c1`, with 1.9 mM; and `COc1ccccc1-c1ccc(C(=O)O)cc1`, with 1.7 mM.
For the molecule `O=C(O)c1ccc(-c2ccc([N+](=O)[O-])c(Cl)c2)cc1`, the Kd was over 10 mM.
In turn, `CC(C)(C)c1ccc(-c2ccc(C(=O)O)cc2)cc1` came in with a Kd of over 10 mM.
The same measure, in the same setting: then `CN(C)c1ccc(-c2ccc(C(=O)O)cc2)cc1`, with 6.8 mM.
In the case of `Nc1cccc(-c2ccc(C(=O)O)cc2)c1`, the Kd is over 10 mM.
For the molecule `O=C(O)c1ccc(-c2cccc([N+](=O)[O-])c2)cc1`, binding was put at a Kd of 8.9 mM.
With `O=C(O)CCCCc1ccc(Oc2ccccc2)cc1`, binding was put at a Kd of 0.85 mM. Against the preceding molecule, the Kd is about 10-fold lower.
On the same count and under the same terms, next, `O=C(O)c1ccc(-c2cc(C(F)(F)F)cc(C(F)(F)F)c2)cc1`: over 10 mM; `O=C(O)CCc1ccc(Oc2ccccc2)cc1`: 2.3 mM; `O=C(O)Cc1cccc(Oc2ccccc2)c1`: over 10 mM.
`O=C(O)c1ccc(-c2ccc(C(F)(F)F)cc2)cc1` yielded a Kd of 1.5 mM.
`O=C(O)c1ccc(-c2ccc(Cl)c(Cl)c2)cc1` had a dissociation constant (Kd) of 6.6 mM. This Kd is about 4.4-fold higher than that of the molecule before.
`COc1ccc(-c2ccc(C(=O)O)cc2)cc1` gave a dissociation constant Kd of 8.8 mM.
With `O=C(O)c1ccc(-c2ccc(Cl)cc2Cl)cc1`, the Kd stood at 3.5 mM.
`O=C(O)c1ccc(-c2cccc(Cl)c2)cc1` yielded an equilibrium dissociation constant (Kd) of 1.2 mM.
The same measure, in the same setting: then `O=C(O)c1ccc(-c2ccc(Oc3ccccc3)cc2)cc1`, with 2.1 mM; and `O=C(O)c1ccc(-c2cc(Cl)cc(Cl)c2)cc1`, with 0.06 mM; and `O=C(O)c1ccc(-c2ccc(O)cc2)cc1`, with over 10 mM.
